Test results reported in ChEMBL document CHEMBL3244337, “Antiallergic activity of tetracyclic derivatives of quinoline-2-carboxylic acid. 2. Some benzothienoquinolinecarboxylic acids” (1978).

Tested on: Rattus norvegicus
Test: Antiallergic activity in ip dosed Sprague-Dawley rat assessed as compound inhibition of egg albumin/Bordetulla pertusis antibody-induced passive sensitization treated 5 mins before induction by passive cutaneous anaphylaxis assay
Assay type: functional
Settings: read-out: ID50 (the source's name)
In short: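 Rat antiserum against egg albumin, raised with Bordetella pertussis as adjuvant, was injected intradermally into the middorsal skin. Sensitization developed for 24 h. Compound was given ip 5 min before iv egg albumin plus Evans blue, at 10 to 0.156 mg/kg with six rats per dose. Blue-weal area was compared with untreated rats as % inhibition. ID50 was reported with 95% confidence limits.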

| SMILES | ED50 |
| --- | --- |
| O=C(O)c1cc(=O)c2c3c(ccc2[nH]1)S(=O)(=O)c1ccccc1-3 | 1.3 mg/kg |
| O=C(O)c1cc(=O)c2c(ccc3c2c2ccccc2[s+]3[O-])[nH]1 (stereo not drawn) | 0.3 mg/kg |
| O=C([O-])c1cc(=O)c2c(OCC(O)COc3cccc4oc(C(=O)[O-])cc(=O)c34)cccc2o1.[Na+].[Na+] [CROMOLYN SODIUM] | 2.6 mg/kg |

Tested on: Rattus norvegicus
Test: Ratio of DSCG MED to compound MED for antiallergic activity in ip dosed Sprague-Dawley rat assessed as compound inhibition of egg albumin/Bordetulla pertusis antibody-induced passive sensitization treated 5 mins before induction by passive cutaneous anaphylaxis assay
Assay type: functional
Settings: not given

| SMILES | Ratio |
| --- | --- |
| O=C(O)c1cc(=O)c2c(ccc3c2c2ccccc2[s+]3[O-])[nH]1 (stereo not drawn) | 8 |
| O=C(O)c1cc(=O)c2c(Cl)c3c(cc2[nH]1)-c1ccccc1S3(=O)=O | 8 |
| O=C(O)c1cc(=O)c2cc3c(c(Cl)c2[nH]1)-c1ccccc1S3(=O)=O | 4 |

Tested on: Rattus norvegicus
Test: Antiallergic activity in ip dosed Sprague-Dawley rat assessed as compound required to > 50% inhibition of egg albumin/Bordetulla pertusis antibody-induced passive sensitization treated 5 mins before induction by passive cutaneous anaphylaxis assay
Assay type: functional
Settings: not given
In short: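 Passive cutaneous anaphylaxis in Sprague-Dawley rats. Intradermal anti-egg-albumin antibody was left for 24 h, then compound was given ip 5 min before iv antigen and Evans blue, with six animals per dose. Initial doses were 25, 10 or 5 mg/kg, then a descending series down to 0.156 mg/kg. MED is the lowest dose giving >50% inhibition of weal area versus untreated rats, p ≤ 0.05 (Student's t test).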

| SMILES | MED>50 |
| --- | --- |
| COc1ccc2sc3ccc4[nH]c(C(=O)O)cc(=O)c4c3c2c1 | >5 mg/kg |
| O=C(O)c1cc(=O)c2c(ccc3sc4ccc(F)cc4c32)[nH]1 | >5 mg/kg |
| O=C(O)c1cc(=O)c2ccc3sc4ccccc4c3c2[nH]1 | >10 mg/kg |
| O=C(O)c1cc(=O)c2ccc3c(c2[nH]1)-c1ccccc1S3(=O)=O | 5 mg/kg |
| O=C(O)c1cc(=O)c2ccc3c(c2[nH]1)S(=O)(=O)c1ccccc1-3 | >25 mg/kg |
| O=C(O)c1cc(=O)c2c(ccc3c4ccccc4sc32)[nH]1 | >10 mg/kg |
| O=C(O)c1cc(=O)c2c3c(ccc2[nH]1)-c1ccccc1S3(=O)=O | >10 mg/kg |
| O=C(O)c1cc(=O)c2cc3c(cc2[nH]1)S(=O)(=O)c1ccccc1-3 | 2.5 mg/kg |
| O=C(O)c1cc(=O)c2c(ccc3sc4ccccc4c32)[nH]1 | 5 mg/kg |
| O=C(O)c1cc(=O)c2c(ccc3sc4ccc(Br)cc4c32)[nH]1 | >10 mg/kg |
| O=C(O)c1cc(=O)c2c(ccc3sc4ccc(Cl)cc4c32)[nH]1 | >10 mg/kg |
| Cc1ccc2sc3ccc4[nH]c(C(=O)O)cc(=O)c4c3c2c1 | >10 mg/kg |
| O=C(O)c1cc(=O)c2c(ccc3sc4c(Cl)cccc4c32)[nH]1 | >10 mg/kg |
| COc1cccc2c1sc1ccc3[nH]c(C(=O)O)cc(=O)c3c12 | >5 mg/kg |
| Cc1cccc2c1sc1ccc3[nH]c(C(=O)O)cc(=O)c3c12 | >5 mg/kg |
| O=C(O)c1cc(=O)c2c(cc(Cl)c3sc4ccccc4c32)[nH]1 | >10 mg/kg |
| COc1cc2[nH]c(C(=O)O)cc(=O)c2c2c1sc1ccccc12 | >10 mg/kg |
| O=C(O)c1cc(=O)c2c3c(ccc2[nH]1)S(=O)(=O)c1ccc(Br)cc1-3 | >10 mg/kg |
| O=C(O)c1cc(=O)c2c3c(ccc2[nH]1)S(=O)(=O)c1ccc(Cl)cc1-3 | >10 mg/kg |
| Cc1ccc2c(c1)-c1c(ccc3[nH]c(C(=O)O)cc(=O)c13)S2(=O)=O | 10 mg/kg |
| COc1ccc2c(c1)-c1c(ccc3[nH]c(C(=O)O)cc(=O)c13)S2(=O)=O | 2.5 mg/kg |

| SMILES | MED>50 |
| --- | --- |
| CCCCCCOc1ccc2c(c1)-c1c(ccc3[nH]c(C(=O)O)cc(=O)c13)S2(=O)=O | >10 mg/kg |
| O=C(O)c1cc(=O)c2c3c(ccc2[nH]1)S(=O)(=O)c1ccc(F)cc1-3 | 5 mg/kg |
| O=C(O)c1cc(=O)c2c3c(ccc2[nH]1)S(=O)(=O)c1c(Cl)cccc1-3 | 5 mg/kg |
| COc1cccc2c1S(=O)(=O)c1ccc3[nH]c(C(=O)O)cc(=O)c3c1-2 | 2.5 mg/kg |
| Cc1cccc2c1S(=O)(=O)c1ccc3[nH]c(C(=O)O)cc(=O)c3c1-2 | 2.5 mg/kg |
| O=C(O)c1cc(=O)c2c3c(c(Cl)cc2[nH]1)S(=O)(=O)c1ccccc1-3 | 2.5 mg/kg |
| COc1cc2[nH]c(C(=O)O)cc(=O)c2c2c1S(=O)(=O)c1ccccc1-2 | 1.25 mg/kg |
| COc1cc2c(c3c(=O)cc(C(=O)O)[nH]c13)-c1ccccc1S2(=O)=O | 1.25 mg/kg |
| O=C(O)c1cc(=O)c2c3c(cc(Br)c2[nH]1)S(=O)(=O)c1ccccc1-3 | 2.5 mg/kg |
| O=C(O)c1cc(=O)c2c([nH]1)c(Br)cc1c2c2ccccc2[s+]1[O-] (stereo not drawn) | 2.5 mg/kg |
| O=C(O)c1cc(=O)c2cc3c(cc2[nH]1)-c1ccccc1S3(=O)=O | 2.5 mg/kg |
| O=C(O)c1cc(=O)c2c(Cl)c3c(cc2[nH]1)-c1ccccc1S3(=O)=O | 0.312 mg/kg |
| O=C(O)c1cc(=O)c2cc3c(c(Cl)c2[nH]1)-c1ccccc1S3(=O)=O | 0.625 mg/kg |
| O=C(O)c1cc(=O)c2cc3c(c(Br)c2[nH]1)-c1ccccc1S3(=O)=O | 1.25 mg/kg |
| O=C(O)c1cc(=O)c2c(Cl)c3c(c(Cl)c2[nH]1)-c1ccccc1S3(=O)=O | 1.25 mg/kg |
| Cc1c2c(cc3c(=O)cc(C(=O)O)[nH]c13)S(=O)(=O)c1ccccc1-2 | 1.25 mg/kg |
| O=C(O)c1cc(=O)c2cc3sc4ccccc4c3c(Cl)c2[nH]1 | >10 mg/kg |
| O=C(O)c1cc(=O)c2cc3sc4ccccc4c3c(Br)c2[nH]1 | >10 mg/kg |
| CSCc1c2[nH]c(C(=O)O)cc(=O)c2cc2sc3ccccc3c12 | >5 mg/kg |
| O=C(O)c1cc(=O)c2cc3c(cc2[nH]1)c1ccccc1[s+]3[O-] (stereo not drawn) | 1.25 mg/kg |
| O=C(O)c1cc(=O)c2cc3c(c(Cl)c2[nH]1)c1ccccc1[s+]3[O-] (stereo not drawn) | 1.25 mg/kg |
